Consider 14 compounds from ChEMBL document CHEMBL4699539, “Dual antagonists of α5β1/αvβ1 integrin for airway hyperresponsiveness” (Bioorg Med Chem Lett, 2020).

Data set [1] addresses T1, Integrin alpha-5/beta-1 (Homo sapiens, UniProt P05556+P08648). Description: Inhibition of alpha5beta1 integrin in human SW480 cells assessed as inhibition of cell adhesion to fibronectin incubated for 60 mins by crystal violet staining based analysis. Summed up:
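Adhesion of SW480 cells plated on fibronectin coated at 0.3 µg/ml, used to measure α5β1-mediated attachment. IC50 values are means ± S.D., n = 3 or higher.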

Data set [2] addresses T2, Integrin alpha-V/beta-3 (Homo sapiens, UniProt P05106+P06756). In words: Inhibition of alphavbeta3 integrin (unknown origin) expressed in human SW480 cells transfected with human beta3 assessed as inhibition of cell adhesion to fibrinogen incubated for 60 mins by crystal violet staining based analysis. The procedure, abridged:
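SW480 cells transfected with human β3, allowed to adhere to fibrinogen coated at 1 µg/ml, used to measure αvβ3-mediated attachment. IC50 values are means ± S.D., n = 3 or higher.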

In data set [3] the target is T3, Integrin alpha-V/beta-1 (Homo sapiens, UniProt P05556+P06756). In words: Inhibition of alphavbeta1 integrin (unknown origin) expressed in CHO cells assessed as inhibition of cell adhesion to fibronectin incubated for 60 mins by crystal violet staining based analysis. The procedure, abridged:
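Adhesion of CHOαv cells to fibronectin coated at 0.3 µg/ml, used to measure αvβ1-mediated attachment. IC50 values are means ± S.D., n = 3 or higher.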

Data set [4] concerns the target T1, Integrin alpha-5/beta-1. In words: Inhibition of alpha5beta1 integrin (unknown origin) by solid phase binding assay. The data set is classed as protein-complex assay.
The target of data set [5] is T3, Integrin alpha-V/beta-1. Description: Inhibition of alphavbeta1 integrin (unknown origin) by solid phase binding assay. The data set is classed as protein-complex assay.
Data set [6] concerns the target T2, Integrin alpha-V/beta-3. In words: Inhibition of alphavbeta3 integrin (unknown origin) by solid phase binding assay. The data set is classed as protein-complex assay.
Data set [7] deals with Integrin alpha-V/beta-5 (Homo sapiens, UniProt P06756+P18084). Description: Inhibition of alphavbeta5 integrin (unknown origin) by solid phase binding assay. The data set is classed as protein-complex assay.
Integrin alpha-V/beta-5, sequence (P06756 31-889 limits assumed): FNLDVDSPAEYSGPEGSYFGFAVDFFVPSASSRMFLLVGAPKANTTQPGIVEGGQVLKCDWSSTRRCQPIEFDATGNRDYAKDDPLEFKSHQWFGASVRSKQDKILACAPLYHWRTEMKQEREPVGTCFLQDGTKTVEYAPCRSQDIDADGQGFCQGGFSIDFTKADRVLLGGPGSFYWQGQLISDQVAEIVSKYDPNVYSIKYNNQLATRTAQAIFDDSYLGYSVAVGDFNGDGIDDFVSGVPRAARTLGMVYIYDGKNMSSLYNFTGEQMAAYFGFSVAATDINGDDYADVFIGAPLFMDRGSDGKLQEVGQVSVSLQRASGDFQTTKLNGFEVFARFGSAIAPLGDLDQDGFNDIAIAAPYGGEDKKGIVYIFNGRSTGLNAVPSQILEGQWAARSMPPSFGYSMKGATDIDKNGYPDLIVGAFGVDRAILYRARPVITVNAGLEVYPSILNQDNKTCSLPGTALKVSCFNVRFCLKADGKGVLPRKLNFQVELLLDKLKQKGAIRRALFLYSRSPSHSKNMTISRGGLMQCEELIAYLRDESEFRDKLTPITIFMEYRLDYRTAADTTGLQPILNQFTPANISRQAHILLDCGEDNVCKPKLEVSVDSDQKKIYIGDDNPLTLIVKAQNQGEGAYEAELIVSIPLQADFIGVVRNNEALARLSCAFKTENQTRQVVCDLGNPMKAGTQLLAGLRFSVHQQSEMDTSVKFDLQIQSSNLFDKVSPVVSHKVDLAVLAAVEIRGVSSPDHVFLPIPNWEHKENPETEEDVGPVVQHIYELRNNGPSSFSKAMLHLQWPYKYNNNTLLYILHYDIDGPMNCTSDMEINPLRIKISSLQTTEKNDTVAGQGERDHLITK
Integrin alpha-V/beta-5, sequence (P06756 891-1048 limits assumed): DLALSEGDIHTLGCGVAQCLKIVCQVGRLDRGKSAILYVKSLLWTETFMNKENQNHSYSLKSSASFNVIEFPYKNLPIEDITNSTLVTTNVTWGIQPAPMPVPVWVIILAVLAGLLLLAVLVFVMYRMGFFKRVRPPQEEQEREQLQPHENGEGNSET
Integrin alpha-V/beta-5, sequence (P18084 24-799 limits assumed): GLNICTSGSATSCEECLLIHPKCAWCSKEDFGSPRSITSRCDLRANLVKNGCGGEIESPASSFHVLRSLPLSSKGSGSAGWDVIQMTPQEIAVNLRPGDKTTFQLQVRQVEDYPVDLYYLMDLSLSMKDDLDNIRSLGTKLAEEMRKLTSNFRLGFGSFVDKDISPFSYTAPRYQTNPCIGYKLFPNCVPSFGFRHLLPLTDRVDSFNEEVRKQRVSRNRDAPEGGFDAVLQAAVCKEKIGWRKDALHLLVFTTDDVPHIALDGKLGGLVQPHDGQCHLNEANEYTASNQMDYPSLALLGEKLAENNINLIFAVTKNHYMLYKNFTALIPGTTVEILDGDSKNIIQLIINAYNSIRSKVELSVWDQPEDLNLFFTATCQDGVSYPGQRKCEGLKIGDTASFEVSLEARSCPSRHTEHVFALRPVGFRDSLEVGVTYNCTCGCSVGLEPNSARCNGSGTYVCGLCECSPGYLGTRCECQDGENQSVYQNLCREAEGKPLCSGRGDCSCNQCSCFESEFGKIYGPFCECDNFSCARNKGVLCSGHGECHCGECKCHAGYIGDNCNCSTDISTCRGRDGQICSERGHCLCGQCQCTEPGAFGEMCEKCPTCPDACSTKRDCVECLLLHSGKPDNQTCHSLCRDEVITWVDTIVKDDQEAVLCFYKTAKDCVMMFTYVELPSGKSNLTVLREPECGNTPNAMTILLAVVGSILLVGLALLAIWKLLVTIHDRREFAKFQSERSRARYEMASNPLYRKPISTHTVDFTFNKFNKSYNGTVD
Data set [8] has as its target Integrin alpha-V/beta-6 (Homo sapiens, UniProt P06756+P18564). In words: Inhibition of alphavbeta6 integrin (unknown origin) by solid phase binding assay. The data set is classed as protein-complex assay.
Data set [9] addresses Integrin alpha-V/beta-8 (Homo sapiens, UniProt P06756+P26012). Description: Inhibition of alphavbeta8 integrin (unknown origin) by solid phase binding assay. The data set is classed as protein-complex assay.
The target of data set [10] is Integrin alpha-4/beta-1 (Homo sapiens, UniProt P05556+P13612). In words: Inhibition of alpha4beta1 integrin (unknown origin) by solid phase binding assay. The data set is classed as protein-complex assay.
Integrin alpha-4/beta-1, sequence (P05556 whole entry): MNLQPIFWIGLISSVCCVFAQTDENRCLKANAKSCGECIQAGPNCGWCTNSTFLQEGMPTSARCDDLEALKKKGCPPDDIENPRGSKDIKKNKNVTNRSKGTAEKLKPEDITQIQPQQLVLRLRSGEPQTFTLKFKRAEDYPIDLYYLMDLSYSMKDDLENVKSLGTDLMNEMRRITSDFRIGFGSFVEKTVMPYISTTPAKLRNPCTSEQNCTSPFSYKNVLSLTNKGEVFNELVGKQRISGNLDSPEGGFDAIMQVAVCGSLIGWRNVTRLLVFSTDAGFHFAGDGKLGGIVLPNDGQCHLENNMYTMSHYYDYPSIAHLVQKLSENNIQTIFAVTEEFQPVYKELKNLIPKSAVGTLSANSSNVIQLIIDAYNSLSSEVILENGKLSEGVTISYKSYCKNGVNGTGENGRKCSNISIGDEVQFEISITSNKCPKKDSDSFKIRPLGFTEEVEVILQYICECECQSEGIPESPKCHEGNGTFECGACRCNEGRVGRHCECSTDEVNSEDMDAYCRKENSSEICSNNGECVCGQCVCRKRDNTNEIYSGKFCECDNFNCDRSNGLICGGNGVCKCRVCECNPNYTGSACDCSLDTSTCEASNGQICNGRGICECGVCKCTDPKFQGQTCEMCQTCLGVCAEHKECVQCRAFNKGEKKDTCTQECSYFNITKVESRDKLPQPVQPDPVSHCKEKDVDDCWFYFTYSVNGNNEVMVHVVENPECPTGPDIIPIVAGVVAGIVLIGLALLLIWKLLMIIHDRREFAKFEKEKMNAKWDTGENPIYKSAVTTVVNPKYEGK
Integrin alpha-4/beta-1, sequence (P13612 whole entry): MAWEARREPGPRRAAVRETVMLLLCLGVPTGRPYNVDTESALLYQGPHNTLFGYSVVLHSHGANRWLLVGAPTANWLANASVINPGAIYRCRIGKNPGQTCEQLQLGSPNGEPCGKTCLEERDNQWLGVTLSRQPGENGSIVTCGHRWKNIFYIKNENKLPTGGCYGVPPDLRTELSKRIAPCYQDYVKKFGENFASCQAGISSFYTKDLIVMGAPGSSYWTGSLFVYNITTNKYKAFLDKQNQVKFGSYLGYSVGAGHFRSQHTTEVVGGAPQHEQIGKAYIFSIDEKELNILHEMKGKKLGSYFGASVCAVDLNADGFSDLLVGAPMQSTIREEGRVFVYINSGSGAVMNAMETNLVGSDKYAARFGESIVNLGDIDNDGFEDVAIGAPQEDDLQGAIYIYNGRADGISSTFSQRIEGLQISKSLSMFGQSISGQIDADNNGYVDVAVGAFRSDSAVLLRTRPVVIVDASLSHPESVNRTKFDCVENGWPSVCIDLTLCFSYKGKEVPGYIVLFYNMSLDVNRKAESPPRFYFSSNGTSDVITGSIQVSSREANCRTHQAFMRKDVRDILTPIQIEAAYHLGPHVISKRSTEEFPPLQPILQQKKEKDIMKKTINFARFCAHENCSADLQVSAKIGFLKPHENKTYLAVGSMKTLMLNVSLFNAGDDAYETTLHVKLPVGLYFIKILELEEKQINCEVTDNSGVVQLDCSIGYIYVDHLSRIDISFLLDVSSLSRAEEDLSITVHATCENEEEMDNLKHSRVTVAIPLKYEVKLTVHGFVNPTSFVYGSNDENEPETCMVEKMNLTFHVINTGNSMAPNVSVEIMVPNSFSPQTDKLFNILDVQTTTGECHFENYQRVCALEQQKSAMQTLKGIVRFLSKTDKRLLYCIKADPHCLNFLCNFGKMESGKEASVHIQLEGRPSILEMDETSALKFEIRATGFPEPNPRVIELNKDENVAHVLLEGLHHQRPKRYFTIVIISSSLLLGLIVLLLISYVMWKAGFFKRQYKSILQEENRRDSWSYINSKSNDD
Data set [11] is filed under the species Homo sapiens. Description: Selectivity index, ratio of IC50 for alphavbeta3 integrin (unknown origin) to IC50 for alpha4beta1 integrin (unknown origin) by solid phase binding assay.
Data set [12] is described as follows: Apparent permeability of the compound across apical to basolateral side in human Caco-2 cells. The data set is classed as ADME, cell-based. (In general: Caco-2 monolayers are a common model of the intestinal barrier.)
The nature of data set [13]: Apparent permeability of the compound across basolateral to apical side in human Caco-2 cells. The data set is classed as ADME, cell-based.
For data set [14], the species on record is Mus musculus. Description: Antagonist activity at alpha5beta1 integrin/alphavbeta1 integrin in mouse tracheal rings assessed as inhibition of methacholine-induced airway hyperresponsiveness at 100 nM pretreated with IL-13 for 12 hrs followed by incubation with compound for 1 hr in presence of methacholine. The data set is classed as tissue-based. The settings on record: Trachea, filed as antagonist. Summed up: (§1)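 Wild-type mouse tracheal rings incubated 12 h with IL-13 (100 ng/mL), then 1 h with compound or vehicle. Force generated was measured in response to a range of methacholine concentrations. Negative-control rings received no IL-13. n=3 rings per group; statistics by repeated measures of variance.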

The species entered for data set [15] is Mus musculus. In words: Antagonist activity at alpha5beta1 integrin/alphavbeta1 integrin in mouse tracheal rings assessed as inhibition of methacholine-induced airway hyperresponsiveness at 100 nM incubated with compound for 1 hr in presence of methacholine. The data set is classed as tissue-based. The settings on record: Trachea, filed as antagonist. Summed up:
as §1

The structures appear in SMILES notation. Active and inactive are the calls of the source. No cut-off for these calls is given here.

Integrin alpha-V/beta-8, sequence (P06756 31-889 limits assumed): as the sequence (P06756 31-889 limits assumed) above
Integrin alpha-V/beta-8, sequence (P06756 891-1048 limits assumed): as the sequence (P06756 891-1048 limits assumed) above
Integrin alpha-V/beta-8, sequence (P26012 43-769 limits assumed): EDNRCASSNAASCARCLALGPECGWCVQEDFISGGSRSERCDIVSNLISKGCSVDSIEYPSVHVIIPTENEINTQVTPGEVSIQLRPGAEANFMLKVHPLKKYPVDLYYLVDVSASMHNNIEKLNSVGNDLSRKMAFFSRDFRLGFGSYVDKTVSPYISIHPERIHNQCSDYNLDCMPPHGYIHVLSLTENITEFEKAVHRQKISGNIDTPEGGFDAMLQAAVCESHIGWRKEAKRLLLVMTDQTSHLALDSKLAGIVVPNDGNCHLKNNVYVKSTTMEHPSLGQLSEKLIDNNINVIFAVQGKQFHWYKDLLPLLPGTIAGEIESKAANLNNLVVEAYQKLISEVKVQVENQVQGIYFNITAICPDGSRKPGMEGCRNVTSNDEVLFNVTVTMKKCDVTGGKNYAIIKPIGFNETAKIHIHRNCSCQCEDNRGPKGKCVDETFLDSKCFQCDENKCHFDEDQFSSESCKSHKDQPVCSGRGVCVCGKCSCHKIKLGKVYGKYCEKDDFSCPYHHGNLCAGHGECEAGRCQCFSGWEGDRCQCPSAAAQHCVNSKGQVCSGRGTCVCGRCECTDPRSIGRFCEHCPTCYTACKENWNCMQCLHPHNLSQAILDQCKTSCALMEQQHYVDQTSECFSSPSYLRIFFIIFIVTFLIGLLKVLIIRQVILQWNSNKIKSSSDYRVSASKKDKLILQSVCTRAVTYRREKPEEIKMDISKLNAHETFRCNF

For `CCCCCCCC(=O)Nc1cc(NC(=N)N)cc(C(=O)NCC(=O)NC[C@H](NC(=O)[C@@H]2CCCN2S(=O)(=O)c2ccccc2)C(=O)O)c1`, the values for the half-maximal inhibitory concentration (IC50) in data set [1] and in data set [2] were 110 nM and 16800 nM, respectively.
For the compound `N=C(N)Nc1cccc(C(=O)NNC(=O)NC[C@H](NC(=O)[C@@H]2CCCN2S(=O)(=O)c2ccccc2)C(=O)O)c1`, the results for the IC50 in data set [1], in data set [3] and in data set [2] were 50 nM, 158 nM and 6500 nM, respectively.
`N=C(N)NCCCCNC(=O)NC[C@H](NC(=O)[C@@H]1CCCN1S(=O)(=O)c1ccccc1)C(=O)O`: the values for the concentration for half-maximal inhibition (IC50) in data set [1], in data set [3] and in [2] were 9700 nM, 4 nM and above 100000 nM, respectively.
For `N=C(N)Nc1cc(NC(=O)CCCCNC(=O)C23CC4CC(CC(C4)C2)C3)cc(C(=O)NCC(=O)NC[C@H](NC(=O)[C@@H]2CCCN2S(=O)(=O)c2ccccc2)C(=O)O)c1`, the IC50 (in general, the concentration that gives 50% inhibition) in data set [4] was 0.7 nM; in data set [5] it was below 0.1 nM; in data set [6] it was above 10000 nM; in data set [7], 320 nM; in [8], 1870 nM; in data set [9], 6830 nM. In data set [10], this compound came in with a half-inhibitory concentration (IC50) of 182 nM. In addition, the Ratio IC50 in [11] was above 100.
Turning to `N=C(N)Nc1cc(NC(=O)CCCN)cc(C(=O)NCC(=O)NC[C@H](NC(=O)[C@@H]2CCCN2S(=O)(=O)c2ccccc2)C(=O)O)c1`, the IC50 turned out to be 32 nM in [1] and 56000 nM in data set [2].
Take `N=C(N)Nc1cc(NC(=O)CCNC(=O)C23CC4CC(CC(C4)C2)C3)cc(C(=O)NCC(=O)NC[C@H](NC(=O)[C@@H]2CCCN2S(=O)(=O)c2ccccc2)C(=O)O)c1`: the IC50 in [4] was 1.4 nM; in data set [5], below 0.1 nM; in data set [6] it was above 10000 nM; in data set [7] it was above 10000 nM; in [8] it was above 10000 nM; in data set [9], above 10000 nM. Also, in [10], the IC50 turned out to be 100 nM. In addition, the Ratio IC50 in [11] was above 100.
`N=C(N)Nc1cc(NC(=O)CCCC(=O)NC23CC4CC(CC(C4)C2)C3)cc(C(=O)NCC(=O)NC[C@H](NC(=O)[C@@H]2CCCN2S(=O)(=O)c2ccccc2)C(=O)O)c1`: the IC50 was 1 nM in data set [4]; 0.3 nM in data set [5]; above 10000 nM in [6]; 980 nM in [7]; above 10000 nM in [8]; above 10000 nM in data set [9]. For the same compound, the IC50 in data set [10] turned out to be 161 nM. Moreover, in data set [11], the Ratio IC50 is above 100.
For the compound `N=C(N)NCCCCCNC(=O)NC[C@H](NC(=O)[C@@H]1CCCN1S(=O)(=O)c1ccccc1)C(=O)O`, the IC50 was determined as 500 nM in data set [1] and 0.8 nM in data set [3].
For `N=C(N)Nc1cc(NC(=O)CCCNC(=O)C23CC4CC(CC(C4)C2)C3)cc(C(=O)NCC(=O)NC[C@H](NC(=O)[C@@H]2CCCN2S(=O)(=O)c2ccccc2)C(=O)O)c1`, the IC50 in data set [1] was 2.6 nM; in data set [3], 0.8 nM; in data set [2], 8800 nM; in data set [4], 0.8 nM; in [5] it was 0.14 nM; in [6] it was above 10000 nM. The IC50 in data set [7] is 3000 nM; in data set [8], 2760 nM; in data set [9] it was above 10000 nM; in data set [10], 105 nM. Also, the Papp in data set [12] is 0.37 10^-6 cm/s; in data set [13] it was 0.27 10^-6 cm/s. Also, the Ratio IC50 in data set [11] was above 100.
Consider `N=C(N)NCCCCCCNC(=O)NC[C@H](NC(=O)[C@@H]1CCCN1S(=O)(=O)c1ccccc1)C(=O)O`, for which the IC50 in data set [1] was determined as 900 nM; in [3], 0.9 nM; in data set [2], 15000 nM.
Turning to `N=C(N)NCCCCC(=O)Nc1ccc(C[C@H](NC(=O)[C@@H]2CCCN2S(=O)(=O)c2ccccc2)C(=O)O)cc1`, the IC50 was above 10000 nM in data set [1], 0.5 nM in data set [3] and above 10000 nM in data set [2].
`N=C(N)Nc1cccc(C(=O)NCC(=O)NC[C@H](NC(=O)[C@@H]2CCCN2S(=O)(=O)c2ccccc2)C(=O)O)c1`: the IC50 in data set [3] was determined as 32 nM; in data set [2] it was 1100 nM. For the same compound, the inhibition result in data set [14] and in [15] was “Active” in each case.
For the compound `N=C(N)NCCCCCC(=O)NC[C@H](NC(=O)[C@@H]1CCCN1S(=O)(=O)c1ccccc1)C(=O)O`, the IC50 in data set [1] was determined as 830 nM; in data set [3] it was 316 nM; in [2] it was 10000 nM.
For `N=C(N)Nc1cc(NC(=O)CNC(=O)C23CC4CC(CC(C4)C2)C3)cc(C(=O)NCC(=O)NC[C@H](NC(=O)[C@@H]2CCCN2S(=O)(=O)c2ccccc2)C(=O)O)c1`, the IC50 is 1.6 nM in [4]; below 0.1 nM in data set [5]; above 10000 nM in data set [6]; above 10000 nM in [7]; above 10000 nM in data set [8]; above 10000 nM in data set [9]. Also, in data set [10], the IC50 stood at 136 nM.
